Where two headings read alike, the source gives them in different places. Marks after values point to notes of the source that are not given here.
Experiments:
[1] = system: GI nematodes resistant to IVM and RBZ; assay: Faecal egg count reduction test; assay type: in vivo; conditions: for EPG Counts Day 15: arithmetic mean, n = 15
In short: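 Naturally infected male Aberdeen Angus calves, 9–11 months, ≥100 EPG on day −1; 15 per group, allocated by EPG ranking. Herds were levamisole-treated beforehand, then grazed ≥2 months on-farm. Dosing was oral 2.5 mg/kg or SC 0.2 or 3.75 mg/kg. Rectal faeces on day −1 and day 15 were read by modified McMaster (10 EPG). FECR (%) = 100(1 − T2/T1), using arithmetic group mean EPG; 95% CI by the Coles method.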

Ostertagia spp. = assay: FECR by genus from coprocultures, naturally parasitized calves; assay type: in vivo
Oesophagostomum spp. = assay: FECR by genus from coprocultures, naturally parasitized calves; assay type: in vivo
In short: (§1)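 Male Aberdeen Angus calves, 9–11 months, naturally infected, ≥100 EPG on day −1, were ranked by EPG and randomised to groups of 15 per farm. Dosing was oral 2.5 mg/kg or SC 0.2 or 3.75 mg/kg. Rectal faeces on day −1 and day 15 were read by modified McMaster (10 EPG sensitivity). Coprocultures used 10 g faeces; ~100 Baermann L3 were identified per sample. Genus efficacy used group mean EPG […] that genus's L3 proportion.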

Haemonchus spp. = assay: as above; assay type: in vivo
In short: as §1

Cooperia spp. = assay: as above; assay type: in vivo
In short: as §1

[2] = Plasma pharmacokinetics after oral administration of MNP to parasitized calves; assay type: in vivo
In short: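 Eight calves on Farm 1 received a single oral 2.5 mg/kg dose. Jugular heparinised blood was drawn pre-dose, at 2–10 h and days 1–9; plasma was stored at −20 °C. Acetonitrile extraction, N2 evaporation, then C18 HPLC-UV at 230 nm (acetonitrile:methanol:water 60:8:32, 0.8 mL/min) quantified parent and sulphone metabolite. Calibration 4–400 ng/mL; LOQ 4 ng/mL. Non-compartmental analysis: observed Cmax, trapezoidal AUC extrapolated to infinity, moment-based MRT; mean ± SD.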

[3] = sheep, ref Lifschitz et al., 2014; cited from earlier work
[4] = liver metabolism, sheep compared to cattle, ref Ballent et al., 2016; cited from earlier work
[5] = Adverse events in treated cattle; assay type: in vivo; conditions: cattle treated with MNP oral 2.5 mg/kg
Oesophagostomum = conditions: sheep, cited from earlier work; for reduction of Oesophagostomum: 2009

Structure (SMILES)	EPG Counts Day 15 ([1]; Farm 1, 15 days post-treatment)	EPG Counts Day 15 ([1]; Farm 2, 15 days post-treatment)	EPG Counts Day 15 ([1]; Farm 3, 15 days post-treatment)	FECR Day 15 (Ostertagia spp.; Farm 1) [%]	FECR Day 15 (Ostertagia spp.; Farm 2) [%]	FECR Day 15 (Ostertagia spp.; Farm 3) [%]	FECR Day 15 (Oesophagostomum spp.; Farm 1) [%]	FECR Day 15 (Oesophagostomum spp.; Farm 2) [%]	FECR Day 15 (Oesophagostomum spp.; Farm 3) [%]	FECR Day 15 (Haemonchus spp.; Farm 1) [%]	FECR Day 15 (Haemonchus spp.; Farm 2) [%]	FECR Day 15 (Haemonchus spp.; Farm 3) [%]	FECR Day 15 (Cooperia spp.; Farm 1) [%]	FECR Day 15 (Cooperia spp.; Farm 2) [%]	FECR Day 15 (Cooperia spp.; Farm 3) [%]	also measured
CC[C@H](C)[C@H]1O[C@]2(CC[C@@H]1C)C[C@@H]1C[C@@H](C/C=C(\C)[C@@H](O[C@H]3C[C@H](OC)[C@@H](O[C@H]4C[C@H](OC)[C@@H](O)[C@H](C)O4)[C@H](C)O3)[C@@H](C)/C=C/C=C3\CO[C@@H]4[C@H](O)C(C)=C[C@@H](C(=O)O1)[C@]34O)O2 [IVM, ivermectin]	269^b (0–1060) EPG	111^b (0–320) EPG	362^b (20–1520) EPG	100	100	100	100	100	100	19	100	0	80	56	43	
C[C@](C#N)(COc1cc(C#N)ccc1C(F)(F)F)NC(=O)c1ccc(SC(F)(F)F)cc1 [MNP, monepantel]	5.6a (0–20) EPG	8a (0–20) EPG	7a (0–20) EPG	100	100	99	74	22	64	100	100	100	100	100	100	time post-administration up to which analyte was measured/recovered in plasma ([2]; MNP oral 2.5 mg/kg, calves, LOQ 4 ng/mL): up to 120 h; AUC ([2]; bovine, plasma, po, 2.5 mg/kg): 1710 ± 651 ng·h/mL; AUC(0-inf) ([2]; bovine, plasma, po, 2.5 mg/kg): 2170 ± 783 ng·h/mL; Cmax ([2]; bovine, plasma, po, 2.5 mg/kg): 21.5 ± 4.62 ng/mL; MRT ([2]; bovine, plasma, po, 2.5 mg/kg): 112 ± 40.8 h; Tmax ([2]; bovine, plasma, po, 2.5 mg/kg): 8 ± 1.51 h; half-life ([2]; bovine, plasma, po, 2.5 mg/kg): 81 ± 31 h; overall efficacy (FECR) across farms ([1]; Farms 1, 2 and 3 together, day 15): 96–99%; concentration of MNP in the large intestine mucosa [3]: 225 ng/g; concentration of MNP in the small intestine mucosa, duodenum [3]: 762 ng/g; concentration of MNP in the small intestine mucosa, ileum [3]: 562 ng/g; rate of MNP conversion into MNPSO2 [4]: five-fold higher in sheep compared to cattle; efficacy (FECR) across farms (Ostertagia spp.; Farms 1-3 together): 100%; adverse events [5]: no adverse events were observed; efficacy (FECR) across farms (Haemonchus spp.; Farms 1-3 together): 100%; reduction of Oesophagostomum (Oesophagostomum; ref Bustamante et al.): 61.9%; efficacy against Oesophagostomum (Oesophagostomum; ref Hosking et al. (2009)): below 90%; reduction of Oesophagostomum (Oesophagostomum; ref Sager et al.): 88%; efficacy (FECR) across farms (Cooperia spp.; Farms 1-3 together): 100%
CCC[S+]([O-])c1ccc2[nH]c(NC(=O)OC)nc2c1 (centres unmarked) [RBZ, ricobendazole]	31^a (0–120) EPG	3^a (0–20) EPG	115^b (0–320) EPG		100	0	100	100	100	99	95	98	86	99	54	95% lower confidence interval of FECR ([1]; Farm 1, day 15): less than 90%; efficacy (FECR) on Farms 1 and 3 (Ostertagia spp.; Farms 1 and 3, stated jointly with Cooperia spp.): below 90%

Source: article PMC8044591 (International Journal for Parasitology: Drugs and Drug …, 2021)
